Data taken from PMC3254186 (Frontiers in Pharmacology, 2011).

Tests used:
Format in all cases: cell-based
wild type Kir7.1 = molecular target: T1, wild type Kir7.1 (Homo sapiens, UniProt O60928); experiment: Whole-cell patch clamp, wild type Kir7.1 in transfected HEK-293 cells
T1 sequence (O60928 1-360): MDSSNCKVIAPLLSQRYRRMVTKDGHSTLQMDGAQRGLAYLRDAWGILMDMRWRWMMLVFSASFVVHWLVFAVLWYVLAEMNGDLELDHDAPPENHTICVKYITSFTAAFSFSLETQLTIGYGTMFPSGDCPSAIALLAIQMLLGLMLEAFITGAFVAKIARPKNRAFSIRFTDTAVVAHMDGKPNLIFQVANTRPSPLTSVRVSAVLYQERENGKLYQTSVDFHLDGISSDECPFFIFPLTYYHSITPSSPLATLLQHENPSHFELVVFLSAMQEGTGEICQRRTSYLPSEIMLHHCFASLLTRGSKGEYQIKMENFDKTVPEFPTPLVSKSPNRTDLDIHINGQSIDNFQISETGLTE
Method in brief: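 HEK-293 cells were transiently co-transfected with channel plus an EGFP marker (Lipofectamine). Pipette: 135 mM KCl, 2 mM MgCl2, 1 mM EGTA, 10 mM HEPES, 2 mM Na2ATP, pH 7.3. Bath: 135 mM NaCl, 5 mM KCl, pH 7.4; some runs used 50 mM KCl. Held at −75 mV and ramped −120 to 120 mV every 5 s, at 20–23°C. Test compound was bath-applied for 2–10 min, then 2 mM BaCl2. CRC n = 4–7. τ taken from the time course.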

Kir2.3 = molecular target: T2, Kir2.3 (Homo sapiens, UniProt P48050); experiment: Two-electrode voltage clamp in Xenopus oocytes, Kir2.3
T2 sequence (P48050 1-445): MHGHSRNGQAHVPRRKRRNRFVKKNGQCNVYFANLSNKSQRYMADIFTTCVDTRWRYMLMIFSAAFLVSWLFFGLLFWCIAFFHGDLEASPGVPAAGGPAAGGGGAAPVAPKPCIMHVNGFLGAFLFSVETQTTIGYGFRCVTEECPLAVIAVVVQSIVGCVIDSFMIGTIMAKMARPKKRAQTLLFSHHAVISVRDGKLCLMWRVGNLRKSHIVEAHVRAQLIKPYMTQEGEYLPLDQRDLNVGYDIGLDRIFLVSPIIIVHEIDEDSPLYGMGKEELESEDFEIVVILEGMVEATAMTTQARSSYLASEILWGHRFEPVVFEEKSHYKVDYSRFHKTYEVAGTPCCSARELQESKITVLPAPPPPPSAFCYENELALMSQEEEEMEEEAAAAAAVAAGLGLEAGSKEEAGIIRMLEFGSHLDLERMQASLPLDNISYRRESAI
Method in brief: (§1)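 Stage V–VI Xenopus oocytes were defolliculated with 1 mg/mL collagenase and injected with 0.5–10 ng cRNA. They were kept at 16°C in modified L-15 for 24–72 h. Two-electrode voltage clamp at 20–23°C: held at −75 mV and stepped to −120 mV for 200 ms every 5 s, with current at −120 mV tracked over time. Test compound (50 μM) was perfused, then 2 mM Ba2+. Time constant of inhibition derived.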

Kir1.1 = molecular target: T3, Kir1.1 (Rattus norvegicus, UniProt P35560); experiment: Two-electrode voltage clamp in Xenopus oocytes, Kir1.1
T3 sequence (P35560 1-391): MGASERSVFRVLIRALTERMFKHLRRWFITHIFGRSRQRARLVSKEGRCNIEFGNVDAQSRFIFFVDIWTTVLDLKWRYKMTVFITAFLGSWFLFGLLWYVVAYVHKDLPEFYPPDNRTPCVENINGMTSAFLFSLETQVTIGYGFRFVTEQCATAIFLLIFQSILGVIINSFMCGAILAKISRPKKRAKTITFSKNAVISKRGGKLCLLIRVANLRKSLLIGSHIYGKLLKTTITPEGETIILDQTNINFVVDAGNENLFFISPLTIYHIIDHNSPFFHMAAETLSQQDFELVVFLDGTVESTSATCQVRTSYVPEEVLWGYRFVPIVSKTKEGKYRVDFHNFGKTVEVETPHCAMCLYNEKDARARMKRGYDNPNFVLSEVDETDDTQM
Method in brief: as §1

Cc1ccc(OCC(O)Cn2c(=N)n(Cc3ccccc3)c3ccccc32)cc1 (stereo not shown) [Compound 1, 1-(3-benzyl-2-imino-2,3-dihydro-1H-benzo[d]imidazol-1-yl)-3-(p-tolyloxy)propan-2-ol] was tested. Which IC50 (wild type Kir7.1; IC50 Kir7.1, whole-cell patch clamp, wild type Kir7.1, HEK-293) did it give?
The IC50 was about 1 µM.

And the “effect on wild type Kir7.1 activity” value (wild type Kir7.1; whole-cell patch clamp, 10 μM, n = 4)?
The value was “near complete inhibition”.

What about the “time constant for inhibition of Kir7.1” value (wild type Kir7.1; whole-cell patch clamp, 30 μM, mean ± SEM, n = 4) of the same compound?
The value was 14 ± 2 s.

And the “time constant (τ) of Kir2.3 inhibition” value (Kir2.3; TEVC oocytes, 50 μM, n = 7)?
Its value is 154 ± 32 s.

What about the inhibition at 50 µM (Kir2.3; read-out: inhibition of Kir2.3) of the same compound?
Its inhibition at 50 µM is 80.9 ± 5%.

And the “time constant of Kir1.1 inhibition” value (Kir1.1; TEVC oocytes, 50 μM, n = 8)?
Its value is 95 ± 15 s.

What about the inhibition at 50 µM (Kir1.1; read-out: inhibition of Kir1.1) of the same compound?
The inhibition at 50 µM was 4.3 ± 1.7%.
